# Experimental data reported in ChEMBL document CHEMBL4354800, “Amphiphilic nebramine-based hybrids Rescue legacy antibiotics from intrinsic resistance in multidrug-resistant Gram-negative bacilli” (Eur J Med Chem, 2019).
# What was measured:
# Assay type in all cases: functional
# Pseudomonas aeruginosa [1] = experiment: Potentiation of rifampicin-induced antibacterial activity against MDR/XDR Pseudomonas aeruginosa isolate 100036 harboring GyrA T83I mutant assessed as fold reduction in rifampicin MIC at 7.5 uM incubated for 18 hrs by broth microdilution method
# Outline: (§1)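 CLSI broth microdilution. Overnight cultures were set to 0.5 McFarland in saline, diluted 1:50 in Mueller-Hinton broth to a final 5 × 10^5 CFU/mL, and incubated 18 h at 37 °C against 2-fold antibiotic dilutions. A fixed adjuvant level was present throughout. MIC = lowest concentration with no visible turbidity, confirmed at 590 nm. Potentiation = fold drop in antibiotic MIC versus antibiotic alone.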
# Pseudomonas aeruginosa [2] = experiment: Potentiation of rifampicin-induced antimicrobial activity against MDR/XDR Pseudomonas aeruginosa isolate PA260-97103 harboring GyrA Thr83Ile mutant assessed as rifampicin MIC50 incubated for 18 hrs by broth microdilution method (reference value: 8 microg/ml); details: isolate PA260-97103, 18 h
# Pseudomonas aeruginosa [3] = experiment: Potentiation of moxifloxacin-induced antibacterial activity against MDR/XDR Pseudomonas aeruginosa isolate 100036 harboring GyrA T83I mutant assessed as fold reduction in moxifloxacin MIC at 7.5 uM incubated for 18 hrs by broth microdilution method; outline: as §1
# Pseudomonas aeruginosa [4] = experiment: Potentiation of minocycline-induced antimicrobial activity against MDR/XDR Pseudomonas aeruginosa isolate 101243 devoid of GyrA Thr83Ile mutant assessed as minocycline MIC80 incubated for 18 hrs by broth microdilution method (reference value: 32 microg/ml); details: isolate 101243, 18 h
# Pseudomonas aeruginosa [5] = experiment: Potentiation of rifampicin-induced antibacterial activity against MDR/XDR Pseudomonas aeruginosa isolate 91433 devoid of GyrA T83I mutant assessed as fold reduction in rifampicin MIC at 7.5 uM incubated for 18 hrs by broth microdilution method; outline: as §1
# Pseudomonas aeruginosa [6] = experiment: Potentiation of ciprofloxacin-induced antibacterial activity against MDR/XDR Pseudomonas aeruginosa isolate 91433 devoid of GyrA T83I mutant assessed as fold reduction in ciprofloxacin MIC at 7.5 uM incubated for 18 hrs by broth microdilution method
# Pseudomonas aeruginosa [7] = experiment: Potentiation of minocycline-induced antimicrobial activity against MDR/XDR Pseudomonas aeruginosa isolate PA262-101856 harboring GyrA Thr83Ile mutant assessed as minocycline MIC50 incubated for 18 hrs by broth microdilution method (reference value: 16 microg/ml); details: isolate PA262-101856, 18 h
# Pseudomonas aeruginosa [8] = experiment: Potentiation of rifampicin-induced antimicrobial activity against MDR/XDR Pseudomonas aeruginosa isolate PA259-96918 harboring GyrA Thr83Ile mutant assessed as rifampicin MIC50 incubated for 18 hrs by broth microdilution method (reference value: 8 microg/ml); details: isolate PA259-96918, 18 h
# Pseudomonas aeruginosa [9] = experiment: Potentiation of minocycline-induced antibacterial activity against MDR/XDR Pseudomonas aeruginosa isolate PA260-97103 harboring GyrA T83I mutant assessed as fold reduction in minocycline MIC at 7.5 uM incubated for 18 hrs by broth microdilution method
# Pseudomonas aeruginosa [10] = experiment: Potentiation of rifampicin-induced antimicrobial activity against MDR/XDR Pseudomonas aeruginosa isolate 91433 devoid of GyrA Thr83Ile mutant assessed as rifampicin MIC50 incubated for 18 hrs by broth microdilution method (reference value: 8 microg/ml); details: isolate 91433, 18 h
# Acinetobacter baumannii [11] = experiment: Synergistic antibacterial activity against multidrug-resistant Acinetobacter baumannii AB031 assessed as fractional inhibitory concentration index in presence of rifampicin incubated for 18 hrs by broth dilution method
# Acinetobacter baumannii [12] = experiment: Antimicrobial activity against multidrug-resistant Acinetobacter baumannii AB027 incubated for 18 hrs by broth dilution method; details: AB027, 18 h
# Outline: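 Broth microdilution per CLSI: overnight cultures set to 0.5 McFarland in saline, diluted 1:50 in Mueller-Hinton broth to a final 5 × 10^5 CFU/mL, added to 2-fold serial dilutions, incubated 18 h at 37 °C; MIC is the lowest concentration without visible turbidity, confirmed at 590 nm.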
# Pseudomonas aeruginosa [13] = experiment: Potentiation of rifampicin-induced antimicrobial activity against MDR/XDR Pseudomonas aeruginosa isolate PA260-97103 harboring GyrA Thr83Ile mutant assessed as rifampicin MIC80 incubated for 18 hrs by broth microdilution method (reference value: 16 microg/ml); details: isolate PA260-97103, 18 h
# Pseudomonas aeruginosa [14] = experiment: Potentiation of minocycline-induced antimicrobial activity against MDR/XDR Pseudomonas aeruginosa isolate 91433 devoid of GyrA Thr83Ile mutant assessed as minocycline MIC80 incubated for 18 hrs by broth microdilution method (reference value: 32 microg/ml); details: isolate 91433, 18 h
# Pseudomonas aeruginosa [15] = experiment: Potentiation of ciprofloxacin-induced antibacterial activity against MDR/XDR Pseudomonas aeruginosa isolate PA259-96918 harboring GyrA T83I mutant assessed as fold reduction in ciprofloxacin MIC at 7.5 uM incubated for 18 hrs by broth microdilution method
# Enterobacter cloacae = experiment: Potentiation of rifampicin-induced antibacterial activity against Enterobacter cloacae 117029 assessed as fold reduction in rifampicin MIC at 7.5 uM incubated for 18 hrs by broth dilution method
# Outline: (§2)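 Antibiotic MIC determined by CLSI broth microdilution (MHB, 5 × 10^5 CFU/mL, 18 h, 37 °C), once alone and once with a fixed concentration of the adjuvant. Potentiation is the ratio of the antibiotic MIC alone to its MIC in the presence of the adjuvant.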
# Acinetobacter baumannii [16] = experiment: Synergistic antibacterial activity against multidrug-resistant Acinetobacter baumannii AB027 assessed as fractional inhibitory concentration index in presence of minocycline incubated for 18 hrs by broth dilution method
# Pseudomonas aeruginosa [17] = experiment: Antimicrobial activity against XDR Pseudomonas aeruginosa isolate PA264 infected in Galleria mellonella larvae assessed as survival rate at 50 mg/kg co-administered with 50 mg/kg rifampicin at 2 hrs post-inoculation measured after 18 hrs relative to control
# Outline: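 G. mellonella larvae were injected with ~5 CFU of P. aeruginosa PA264 (10 µL of 5 × 10^2 CFU/mL in PBS) and held 2 h at 37 °C. A single 10 µL injection followed: monotherapy or rifampicin + compound (25+25, 50+50 or 75+75 mg/kg), with PBS as control. Larvae kept at 37 °C were scored every 6 h to 24 h; dead = no response to touch. n = 30 (two runs of 15); Kaplan-Meier.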
# Acinetobacter baumannii [18] = experiment: Synergistic antibacterial activity against multidrug-resistant Acinetobacter baumannii AB92247 assessed as fractional inhibitory concentration index in presence of rifampicin incubated for 18 hrs by broth dilution method
# Escherichia coli = experiment: Potentiation of minocycline-induced antibacterial activity against Escherichia coli 107115 assessed as fold reduction in minocycline MIC at 4.1 uM incubated for 18 hrs by broth dilution method; outline: as §2
# Klebsiella pneumoniae = experiment: Potentiation of rifampicin-induced antibacterial activity against Klebsiella pneumoniae 113254 assessed as fold reduction in rifampicin MIC at 4.1 uM incubated for 18 hrs by broth dilution method; outline: as §2
# Pseudomonas aeruginosa [19] = experiment: Potentiation of rifampicin-induced antibacterial activity against MDR/XDR Pseudomonas aeruginosa isolate 101885 harboring GyrA T83I mutant assessed as fold reduction in rifampicin MIC at 9 uM incubated for 18 hrs by broth microdilution method; outline: as §1
# Pseudomonas aeruginosa [20] = experiment: Potentiation of rifampicin-induced antibacterial activity against MDR/XDR Pseudomonas aeruginosa isolate PA259-96918 harboring GyrA T83I mutant assessed as fold reduction in rifampicin MIC at 9 uM incubated for 18 hrs by broth microdilution method; outline: as §1
structure (smiles),measurement,setting,value
COc1c(N2C[C@@H]3CCCN(CCCCCCCCCCCCO[C@@H]4[C@@H](O)[C@H](N)C[C@H](N)[C@H]4O[C@H]4O[C@H](CN)[C@@H](O)C[C@H]4N)[C@@H]3C2)c(F)cc2c(=O)c(C(=O)O)cn(C3CC3)c12.Cl.Cl.Cl.Cl.Cl,fold change (FC),Pseudomonas aeruginosa [1],256
same,MIC50,Pseudomonas aeruginosa [2],0.06 µg/mL
same,fold change (FC),Pseudomonas aeruginosa [3],16
same,MIC80,Pseudomonas aeruginosa [4],1 µg/mL
same,fold change (FC),Pseudomonas aeruginosa [5],128
same,fold change (FC),Pseudomonas aeruginosa [6],16
same,MIC50,Pseudomonas aeruginosa [7],0.5 µg/mL
same,MIC50,Pseudomonas aeruginosa [8],0.06 µg/mL
same,fold change (FC),Pseudomonas aeruginosa [9],32
same,MIC50,Pseudomonas aeruginosa [10],0.06 µg/mL
same,fractional inhibitory concentration index (FICI),Acinetobacter baumannii [11],0.04
same,MIC,Acinetobacter baumannii [12],> 256 µg/mL
same,MIC80,Pseudomonas aeruginosa [13],0.13 µg/mL
same,MIC80,Pseudomonas aeruginosa [14],1 µg/mL
same,fold change (FC),Pseudomonas aeruginosa [15],4
same,fold change (FC),Enterobacter cloacae,>=128
same,fractional inhibitory concentration index (FICI),Acinetobacter baumannii [16],>1
Cl.Cl.Cl.Cl.Cl.NC[C@H]1O[C@H](O[C@H]2[C@H](OCCCCCCCCCCCCN3CCN(c4cc5c(cc4F)c(=O)c(C(=O)O)cn5C4CC4)CC3)[C@@H](O)[C@H](N)C[C@@H]2N)[C@H](N)C[C@@H]1O,survival at 50 mg/kg,Pseudomonas aeruginosa [17],60%
same,fractional inhibitory concentration index (FICI),Acinetobacter baumannii [18],0.039
same,fold change (FC),Escherichia coli,16
same,fold change (FC),Klebsiella pneumoniae,64
Cl.Cl.Cl.Cl.Cl.Cl.NC[C@H]1O[C@H](O[C@H]2[C@H](OCCCCCCCCCCN3CCN(Cc4cccc5ccccc45)CC3)[C@@H](O)[C@H](N)C[C@@H]2N)[C@H](N)C[C@@H]1O,fold change (FC),Pseudomonas aeruginosa [19],128
same,fold change (FC),Pseudomonas aeruginosa [20],>=256
